Source: ChEMBL document CHEMBL4196009, “Novel vitexin-inspired scaffold against leukemia” (Eur J Med Chem, 2018)

Each compound was assayed on SUP-B15 (assay: Induction of apoptosis in human SUP-B15 cells assessed as late apoptotic cells at 10 uM after 24 hrs by Annexin V-FITC/propidium iodide staining-based flow cytometry (reference value: 2.2%)). Settings: not given.
Assay type: functional

| SMILES | Activity |
| --- | --- |
| COC(=O)c1cc(=O)c2cc(NC(=O)Nc3ccc(Cl)c(C(F)(F)F)c3)ccc2[nH]1 | 9.3% |
| COc1cc(OC)c2c(=O)cc(C(=O)N3CCN(C(=O)OC(C)(C)C)CC3)[nH]c2c1 | 3.2% |

Each compound was assayed on SEM cells (assay: Antiproliferative activity against human SEM cells after 72 hrs by CelTiter-Glo assay). Settings: not given.
Assay type: functional, cell-based

| SMILES | EC50 |
| --- | --- |
| COC(=O)c1cc(=O)c2c(OC)cc(OC)cc2n1S(=O)(=O)c1ccc(C)cc1 | 5.8 µM |
| COC(=O)c1cc(=O)c2cc(NC(=O)Nc3ccc(Cl)c(C(F)(F)F)c3)ccc2[nH]1 | > 6.35 µM |
| O=c1cc(-c2ccc(O)cc2)oc2c([C@@H]3O[C@H](CO)[C@@H](O)[C@H](O)[C@H]3O)c(O)cc(O)c12 [VITEXIN] | > 43.3 µM |
| COC(=O)c1cc(=O)c2c(OC)cc(OC)cc2n1C | > 19 µM |
| COc1cc(OC)c2c(=O)cc(C(=O)N3CCN(C(=O)OC(C)(C)C)CC3)[nH]c2c1 | 47 µM |

These compounds were tested on KOPN-8 (assay: Cell cycle arrest in human KOPN8 cells assessed as accumulation at G2/M phase at 10 uM after 24 hrs by propidium iodide staining-based flow cytometry (reference value: 9.67%)). Settings: not given.
Assay type: functional
Method in brief: (§1)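 KOPN-8 cells treated 24 h alongside a DMSO vehicle and a staurosporine (2.0 µM) positive control. Apoptosis was scored by FITC Annexin V / propidium iodide flow cytometry with quadrant gating (early, late apoptotic). DNA content was measured by PI staining to give the percentage of cells in G0/G1, S and G2/M. Groups were compared by t-test; error bars are SD.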

| SMILES | Activity |
| --- | --- |
| COC(=O)c1cc(=O)c2cc(NC(=O)Nc3ccc(Cl)c(C(F)(F)F)c3)ccc2[nH]1 | 11.11% |
| COc1cc(OC)c2c(=O)cc(C(=O)N3CCN(C(=O)OC(C)(C)C)CC3)[nH]c2c1 | 8.86% |

These compounds were tested on UoC-B1 (assay: Antiproliferative activity against human UOCB1 cells after 72 hrs by CelTiter-Glo assay). Settings: UoC-B1, 72 h.
Assay type: functional, cell-based

| SMILES | EC50 |
| --- | --- |
| COC(=O)c1cc(=O)c2cc(NC(=O)Nc3ccc(Cl)c(C(F)(F)F)c3)ccc2[nH]1 | > 6.35 µM |
| O=c1cc(-c2ccc(O)cc2)oc2c([C@@H]3O[C@H](CO)[C@@H](O)[C@H](O)[C@H]3O)c(O)cc(O)c12 [VITEXIN] | > 43.3 µM |
| COC(=O)c1cc(=O)c2c(OC)cc(OC)cc2n1C | 0.773 µM |

These compounds were tested on SUP-B15 (assay: Induction of apoptosis in human SUP-B15 cells assessed as necrotic cells at 10 uM after 24 hrs by Annexin V-FITC/propidium iodide staining-based flow cytometry (reference value: 9.2%)). Settings: not given.
Assay type: functional

| SMILES | Activity |
| --- | --- |
| COC(=O)c1cc(=O)c2cc(NC(=O)Nc3ccc(Cl)c(C(F)(F)F)c3)ccc2[nH]1 | 16.4% |
| COc1cc(OC)c2c(=O)cc(C(=O)N3CCN(C(=O)OC(C)(C)C)CC3)[nH]c2c1 | 11.3% |

The compounds below were run on THLE-2 (assay: Antiproliferative activity against human THLE2 cells after 72 hrs by CelTiter-Glo assay). Settings: THLE-2, 72 h.
Assay type: cell-based

| SMILES | EC50 |
| --- | --- |
| COC(=O)c1cc(=O)c2c(OC)cc(OC)cc2n1S(=O)(=O)c1ccc(C)cc1 | 149 µM |
| O=c1cc(-c2ccc(O)cc2)oc2c([C@@H]3O[C@H](CO)[C@@H](O)[C@H](O)[C@H]3O)c(O)cc(O)c12 [VITEXIN] | 200 µM |
| COc1cc(OC)c2c(=O)cc(C(=O)N3CCN(C(=O)OC(C)(C)C)CC3)[nH]c2c1 | 299 µM |

What follows are compounds tested on KOPN-8 (assay: Induction of apoptosis in human KOPN8 cells assessed as early apoptotic cells at 10 uM after 24 hrs by Annexin V-FITC/propidium iodide staining-based flow cytometry (reference value: 0.1%)). Settings: not given.
Assay type: functional
Method in brief: as §1

| SMILES | Activity |
| --- | --- |
| COC(=O)c1cc(=O)c2cc(NC(=O)Nc3ccc(Cl)c(C(F)(F)F)c3)ccc2[nH]1 | 0.1% |
| COc1cc(OC)c2c(=O)cc(C(=O)N3CCN(C(=O)OC(C)(C)C)CC3)[nH]c2c1 | 0.2% |

Each compound was assayed on KOPN-8 (assay: Induction of apoptosis in human KOPN8 cells assessed as viable cells at 10 uM after 24 hrs by Annexin V-FITC/propidium iodide staining-based flow cytometry (reference value: 85.2%)). Settings: KOPN-8, 24 h, read-out: Activity.
Assay type: functional
Method in brief: (§2)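 KOPN-8 cells were treated for 24 h, with a DMSO vehicle control and a staurosporine positive control. Cells were stained with FITC-Annexin V and propidium iodide and analysed by flow cytometry. Quadrant gating separated viable, early apoptotic, late apoptotic (Q2) and necrotic populations.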

| SMILES | viability at 10 µM |
| --- | --- |
| COC(=O)c1cc(=O)c2cc(NC(=O)Nc3ccc(Cl)c(C(F)(F)F)c3)ccc2[nH]1 | 80.7% |
| COc1cc(OC)c2c(=O)cc(C(=O)N3CCN(C(=O)OC(C)(C)C)CC3)[nH]c2c1 | 63.7% |

The compounds below were run on BJ (assay: Antiproliferative activity against human BJ cells after 72 hrs by CelTiter-Glo assay). Settings: not given.
Assay type: cell-based

| SMILES | EC50 |
| --- | --- |
| COC(=O)c1cc(=O)c2c(OC)cc(OC)cc2n1S(=O)(=O)c1ccc(C)cc1 | 139 µM |
| COC(=O)c1cc(=O)c2cc(NC(=O)Nc3ccc(Cl)c(C(F)(F)F)c3)ccc2[nH]1 | > 12.6 µM |
| O=c1cc(-c2ccc(O)cc2)oc2c([C@@H]3O[C@H](CO)[C@@H](O)[C@H](O)[C@H]3O)c(O)cc(O)c12 [VITEXIN] | > 86.2 µM |
| COC(=O)c1cc(=O)c2c(OC)cc(OC)cc2n1C | > 37.9 µM |
| COc1cc(OC)c2c(=O)cc(C(=O)N3CCN(C(=O)OC(C)(C)C)CC3)[nH]c2c1 | 13.8 µM |

What follows are compounds tested on KOPN-8 (assay: Cell cycle arrest in human KOPN8 cells assessed as accumulation at S phase at 10 uM after 24 hrs by propidium iodide staining-based flow cytometry (reference value: 66.56%)). Settings: not given.
Assay type: functional
Method in brief: as §1

| SMILES | Activity |
| --- | --- |
| COC(=O)c1cc(=O)c2cc(NC(=O)Nc3ccc(Cl)c(C(F)(F)F)c3)ccc2[nH]1 | 48.5% |
| COc1cc(OC)c2c(=O)cc(C(=O)N3CCN(C(=O)OC(C)(C)C)CC3)[nH]c2c1 | 61.36% |

Each compound was assayed on HepG2 (assay: Antiproliferative activity against human HepG2 cells after 72 hrs by CelTiter-Glo assay). Settings: HepG2, 72 h.
Assay type: functional, cell-based

| SMILES | EC50 |
| --- | --- |
| COC(=O)c1cc(=O)c2c(OC)cc(OC)cc2n1S(=O)(=O)c1ccc(C)cc1 | > 20 µM |
| COC(=O)c1cc(=O)c2cc(NC(=O)Nc3ccc(Cl)c(C(F)(F)F)c3)ccc2[nH]1 | > 6.35 µM |
| O=c1cc(-c2ccc(O)cc2)oc2c([C@@H]3O[C@H](CO)[C@@H](O)[C@H](O)[C@H]3O)c(O)cc(O)c12 [VITEXIN] | > 43.3 µM |
| COC(=O)c1cc(=O)c2c(OC)cc(OC)cc2n1C | > 19 µM |
| COc1cc(OC)c2c(=O)cc(C(=O)N3CCN(C(=O)OC(C)(C)C)CC3)[nH]c2c1 | 11.3 µM |

The compounds below were run on SUP-B15 (assay: Induction of apoptosis in human SUP-B15 cells assessed as viable cells at 10 uM after 24 hrs by Annexin V-FITC/propidium iodide staining-based flow cytometry (reference value: 82.8%)). Settings: SUP-B15, 24 h, read-out: Activity.
Assay type: functional

| SMILES | viability at 10 µM |
| --- | --- |
| COC(=O)c1cc(=O)c2cc(NC(=O)Nc3ccc(Cl)c(C(F)(F)F)c3)ccc2[nH]1 | 65.5% |
| COc1cc(OC)c2c(=O)cc(C(=O)N3CCN(C(=O)OC(C)(C)C)CC3)[nH]c2c1 | 77.7% |

These compounds were tested on SUP-B15 (assay: Antiproliferative activity against human SUP-B15 cells after 72 hrs by CelTiter-Glo assay). Settings: SUP-B15, 72 h.
Assay type: functional, cell-based

| SMILES | EC50 |
| --- | --- |
| COC(=O)c1cc(=O)c2c(OC)cc(OC)cc2n1S(=O)(=O)c1ccc(C)cc1 | 9.7 µM |
| COC(=O)c1cc(=O)c2cc(NC(=O)Nc3ccc(Cl)c(C(F)(F)F)c3)ccc2[nH]1 | > 12.6 µM |
| O=c1cc(-c2ccc(O)cc2)oc2c([C@@H]3O[C@H](CO)[C@@H](O)[C@H](O)[C@H]3O)c(O)cc(O)c12 [VITEXIN] | 50.7 µM |
| COC(=O)c1cc(=O)c2c(OC)cc(OC)cc2n1C | > 37.9 µM |
| COc1cc(OC)c2c(=O)cc(C(=O)N3CCN(C(=O)OC(C)(C)C)CC3)[nH]c2c1 | 3.98 µM |

What follows are compounds tested on KOPN-8 (assay: Antiproliferative activity against human KOPN8 cells after 72 hrs by CelTiter-Glo assay). Settings: KOPN-8, 72 h.
Assay type: functional, cell-based

| SMILES | EC50 |
| --- | --- |
| COC(=O)c1cc(=O)c2c(OC)cc(OC)cc2n1S(=O)(=O)c1ccc(C)cc1 | 6 µM |
| COC(=O)c1cc(=O)c2cc(NC(=O)Nc3ccc(Cl)c(C(F)(F)F)c3)ccc2[nH]1 | > 6.35 µM |
| O=c1cc(-c2ccc(O)cc2)oc2c([C@@H]3O[C@H](CO)[C@@H](O)[C@H](O)[C@H]3O)c(O)cc(O)c12 [VITEXIN] | > 43.3 µM |
| COC(=O)c1cc(=O)c2c(OC)cc(OC)cc2n1C | > 19 µM |
| COc1cc(OC)c2c(=O)cc(C(=O)N3CCN(C(=O)OC(C)(C)C)CC3)[nH]c2c1 | 6.73 µM |

Each compound was assayed on KOPN-8 (assay: Cell cycle arrest in human KOPN8 cells assessed as accumulation at G0/G1 phase at 10 uM after 24 hrs by propidium iodide staining-based flow cytometry (reference value: 24.77%)). Settings: not given.
Assay type: functional
Method in brief: as §1

| SMILES | Activity |
| --- | --- |
| COC(=O)c1cc(=O)c2cc(NC(=O)Nc3ccc(Cl)c(C(F)(F)F)c3)ccc2[nH]1 | 40.39% |
| COc1cc(OC)c2c(=O)cc(C(=O)N3CCN(C(=O)OC(C)(C)C)CC3)[nH]c2c1 | 29.78% |

What follows are compounds tested on KOPN-8 (assay: Induction of apoptosis in human KOPN8 cells assessed as necrotic cells at 10 uM after 24 hrs by Annexin V-FITC/propidium iodide staining-based flow cytometry (reference value: 0.2%)). Settings: not given.
Assay type: functional
Method in brief: as §2

| SMILES | Activity |
| --- | --- |
| COC(=O)c1cc(=O)c2cc(NC(=O)Nc3ccc(Cl)c(C(F)(F)F)c3)ccc2[nH]1 | 0.3% |
| COc1cc(OC)c2c(=O)cc(C(=O)N3CCN(C(=O)OC(C)(C)C)CC3)[nH]c2c1 | 0.5% |

Each compound was assayed on KOPN-8 (assay: Induction of apoptosis in human KOPN8 cells assessed as late apoptotic cells at 10 uM after 24 hrs by Annexin V-FITC/propidium iodide staining-based flow cytometry (reference value: 9.5%)). Settings: not given.
Assay type: functional
Method in brief: as §2

| SMILES | Activity |
| --- | --- |
| COC(=O)c1cc(=O)c2cc(NC(=O)Nc3ccc(Cl)c(C(F)(F)F)c3)ccc2[nH]1 | 12.3% |
| COc1cc(OC)c2c(=O)cc(C(=O)N3CCN(C(=O)OC(C)(C)C)CC3)[nH]c2c1 | 24.9% |

The compounds below were run on SUP-B15 (assay: Induction of apoptosis in human SUP-B15 cells assessed as early apoptotic cells at 10 uM after 24 hrs by Annexin V-FITC/propidium iodide staining-based flow cytometry (reference value: 0.1%)). Settings: not given.
Assay type: functional

| SMILES | Activity |
| --- | --- |
| COC(=O)c1cc(=O)c2cc(NC(=O)Nc3ccc(Cl)c(C(F)(F)F)c3)ccc2[nH]1 | 0.1% |
| COc1cc(OC)c2c(=O)cc(C(=O)N3CCN(C(=O)OC(C)(C)C)CC3)[nH]c2c1 | 0% |
